Results published in ChEMBL document CHEMBL2346537, “Phenylimino-2H-chromen-3-carboxamide derivatives as novel small molecule inhibitors of β-secretase (BACE1)” (Bioorg Med Chem, 2013).

What was measured:
[1] = Cytotoxicity against mouse Neuro2a cells expressing APP Swedish mutant assessed as cell viability at 5 uM after 24 hrs by MTT assay relative to control; assay type: cell-based, N2a; settings: read-out: Activity
In short: (§1)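 N2a-APPswe cells seeded at 2 × 10⁵ cells/ml (8 × 10⁴/well), grown overnight at 37 °C, then dosed as in the Aβ assay (DMSO diluted in medium, final DMSO under 0.5%). MTT 0.5 mg/ml added for 4 h at 37 °C, formazan dissolved in DMSO, read at 570 nm with 655 nm background. Viability given as percent of untreated control. Average of 3–4 experiments ± SEM.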

[2] = Cytotoxicity against mouse Neuro2a cells expressing APP Swedish mutant assessed as cell viability at 10 uM after 24 hrs by MTT assay relative to control; assay type: cell-based, N2a; settings: read-out: Activity; in short: as §1
[3] = target: Beta-secretase 1 (Mus musculus) (UniProt P56818); assay: Inhibition of BACE1 in mouse Neuro2a cells expressing APP Swedish mutant assessed as inhibition of amyloid beta (1 to 40) production at 5 uM after 24 hrs by sandwich ELISA relative to control; assay type: cell-based
In short: (§2)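 N2a-APPswe cells seeded at 2 × 10⁵ cells/ml and incubated overnight at 37 °C. Medium replaced, compound in growth medium added (DMSO under 0.5%), incubated 24 h. Conditioned medium collected with 0.1 mM PMSF. Human Aβ1–40 measured by colorimetric sandwich ELISA at 450 nm. Percent inhibition relative to untreated cells, 2–3 experiments ± SEM.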

[4] = target: Beta-secretase 1 (Mus musculus) (UniProt P56818); assay: Inhibition of BACE1 in mouse Neuro2a cells expressing APP Swedish mutant assessed as inhibition of amyloid beta (1 to 40) production at 10 uM after 24 hrs by sandwich ELISA relative to control; assay type: cell-based; in short: as §2
[5] = target: Beta-secretase 1 (Homo sapiens, UniProt P56817); assay: Inhibition of BACE1 (unknown origin) expressed in baculovirus expression system using Rh-EVNLDAEFK-Quencher as substrate after 90 mins by FRET assay
Sequence of Beta-secretase 1 (P56817 whole entry): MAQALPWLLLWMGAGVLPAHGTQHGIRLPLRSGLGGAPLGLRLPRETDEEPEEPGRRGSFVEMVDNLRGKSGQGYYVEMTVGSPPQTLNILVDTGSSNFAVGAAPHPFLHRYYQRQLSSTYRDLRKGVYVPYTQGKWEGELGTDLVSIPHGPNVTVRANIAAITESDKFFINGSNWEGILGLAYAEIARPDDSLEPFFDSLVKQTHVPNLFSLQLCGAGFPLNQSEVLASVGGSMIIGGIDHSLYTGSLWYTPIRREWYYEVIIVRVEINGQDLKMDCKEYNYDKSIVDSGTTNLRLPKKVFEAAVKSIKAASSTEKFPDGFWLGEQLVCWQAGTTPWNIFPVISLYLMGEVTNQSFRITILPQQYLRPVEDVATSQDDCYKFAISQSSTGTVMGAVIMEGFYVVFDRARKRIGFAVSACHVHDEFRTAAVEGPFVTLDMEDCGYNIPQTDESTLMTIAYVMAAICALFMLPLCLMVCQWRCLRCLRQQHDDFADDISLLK

Sequence of Beta-secretase 1 (Mus musculus) (P56818 whole entry): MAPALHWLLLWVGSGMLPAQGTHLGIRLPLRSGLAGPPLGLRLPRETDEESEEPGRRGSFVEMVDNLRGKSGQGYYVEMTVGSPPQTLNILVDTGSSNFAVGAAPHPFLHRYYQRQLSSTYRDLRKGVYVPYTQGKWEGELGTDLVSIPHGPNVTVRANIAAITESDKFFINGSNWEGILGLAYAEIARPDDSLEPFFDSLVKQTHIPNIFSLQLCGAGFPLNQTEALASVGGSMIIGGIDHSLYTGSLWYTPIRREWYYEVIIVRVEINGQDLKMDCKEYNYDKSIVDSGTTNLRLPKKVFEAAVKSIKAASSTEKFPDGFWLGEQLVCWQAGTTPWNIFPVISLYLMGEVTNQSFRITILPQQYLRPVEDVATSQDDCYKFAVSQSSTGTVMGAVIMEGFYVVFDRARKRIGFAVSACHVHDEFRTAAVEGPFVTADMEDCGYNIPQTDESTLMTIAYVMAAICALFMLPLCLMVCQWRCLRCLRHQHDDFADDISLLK

inhibition [3]	inhibition [4]	IC50 [5]	Structure (SMILES)	viability at 24 h, 5 µM [1]	viability at 24 h, 10 µM [2]
–	–	3550 nM	O=C(Nc1cc(Br)ccc1N1CCN(C(=O)c2cccs2)CC1)c1cc2ccccc2o/c1=N\c1ccccc1	–	–
–	51.8%	119 nM	N#Cc1cccc(CN2CCN(c3ccc(Br)cc3NC(=O)c3cc4ccccc4o/c3=N\c3ccccc3)CC2)c1	91.2%	88.7%
41.3%	48.2%	849 nM	O=C(Nc1cc(Br)ccc1N1CCN(CCO)CC1)c1cc2ccccc2o/c1=N\c1ccccc1	105%	101%
–	22.9%	578 nM	COc1ccc(CN2CCN(c3ccc(Br)cc3NC(=O)c3cc4ccccc4o/c3=N\c3ccccc3)CC2)cc1	101%	98.3%
53.1%	65.8%	741 nM	O=C(Nc1cc(Br)ccc1N1CCN(C(=O)c2ccco2)CC1)c1cc2ccccc2o/c1=N\c1ccccc1	93%	95.4%
–	–	> 10000 nM	O=C(Nc1cc(Br)ccc1N1CCN(C(=O)c2cccc(Cl)c2)CC1)c1cc2ccccc2o/c1=N\c1ccccc1	–	–
–	–	> 10000 nM	COc1ccc(C(=O)N2CCN(c3ccc(Br)cc3NC(=O)c3cc4ccccc4o/c3=N\c3ccccc3)CC2)cc1	–	–
–	–	9810 nM	CC(C)(C)OC(=O)N1CCN(c2ccc(Br)cc2NC(=O)c2cc3ccccc3o/c2=N\c2ccccc2)CC1	–	–
60.9%	64.7%	503 nM	O=C(Nc1cc(Br)ccc1N1CCN(Cc2ccccc2)CC1)c1cc2ccccc2o/c1=N\c1ccccc1	102%	95%
–	–	> 10000 nM	COc1cccc2cc(C(=O)Nc3cc(Br)ccc3N3CCN(Cc4ccccc4)CC3)/c(=N/c3ccccc3)oc12	–	–
–	–	26400 nM	O=C(Nc1cc(Br)ccc1N1CCN(C(=O)c2cccc([N+](=O)[O-])c2)CC1)c1cc2ccccc2o/c1=N\c1ccccc1	–	–
–	–	25700 nM	COc1ccccc1C(=O)N1CCN(c2ccc(Br)cc2NC(=O)c2cc3ccccc3o/c2=N\c2ccccc2)CC1	–	–

Second part, the compound before the results:

Structure (SMILES)	inhibition [3]	inhibition [4]	IC50 [5]	viability at 24 h, 5 µM [1]	viability at 24 h, 10 µM [2]
N=c1oc2ccccc2cc1C(=O)Nc1cc(Br)ccc1N1CCN(Cc2ccccc2)CC1	26.4%	58.3%	1220 nM	99.7%	98.9%
N#CCCCN1CCN(c2ccc(Br)cc2NC(=O)c2cc3ccccc3o/c2=N\c2ccccc2)CC1	–	–	> 10000 nM	–	–
O=C(Nc1cc(Br)ccc1N1CCN(CCCN2C(=O)c3ccccc3C2=O)CC1)c1cc2ccccc2o/c1=N\c1ccccc1	44.3%	–	326 nM	101%	–
O=C(Nc1cc(Br)ccc1N1CCNCC1)c1cc2ccccc2o/c1=N\c1ccccc1	–	–	9270 nM	–	–
COc1cccc2cc(C(=O)Nc3cc(Br)ccc3N3CCN(Cc4ccccc4)CC3)c(=N)oc12	–	–	> 10000 nM	–	–
CC(C)(C)OC(=O)N1CCN(c2ccc(Br)cc2NC(=O)c2cc3ccccc3oc2=N)CC1	–	–	> 10000 nM	–	–
CC(C)C[C@H](NC(=O)[C@H](CC(N)=O)NC(=O)[C@@H](NC(=O)[C@@H](N)CCC(=O)O)C(C)C)[C@@H](O)CC(C)C(=O)N[C@@H](C)C(=O)N[C@@H](CCC(=O)O)C(=O)N[C@@H](Cc1ccccc1)C(=O)O (single isomer, unassigned)	–	–	–	< 70%	< 70%
O=C(Nc1cc(Br)ccc1N1CCN(CCCCN2C(=O)c3ccccc3C2=O)CC1)c1cc2ccccc2o/c1=N\c1ccccc1	–	–	854 nM	–	–
O=C(Nc1cc(Br)ccc1N1CCN(CCN2C(=O)c3ccccc3C2=O)CC1)c1cc2ccccc2o/c1=N\c1ccccc1	13.6%	39.4%	98 nM	108%	96.5%
O=C(Nc1cc(Br)ccc1N1CCN(CCc2cc3ccccc3[nH]2)CC1)c1cc2ccccc2o/c1=N\c1ccccc1	37.8%	57.6%	928 nM	105%	111%
